In ChEMBL document CHEMBL5338796, “Discovery of a Selective and Orally Bioavailable FGFR2 Degrader for Treating Gastric Cancer” (J Med Chem, 2023):
Activity calls are given as the source filed them. The rule behind the calls is not given here.

Legend:
[1] = Toxicity in ICR mouse assessed as change in kidney weight at 20 mg/kg, po measured for 30 days; assay type: organism-based; conditions: in vivo, 720 h, time 30 day
Procedure, shortened: (§1)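 ICR mice (n = 6) were dosed orally at 20 mg/kg/day for 30 days, alongside vehicle-treated controls. Mortality and clinical signs were checked daily. At the end, body and organ weights were recorded. Heart, liver, spleen, lung and kidney were examined by hematoxylin and eosin staining.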

[2] = target: Mitogen-activated protein kinase kinase kinase 4 (Homo sapiens) (UniProt Q9Y6R4); test: Inhibition of partial length human MAP3K4 at 1000 nM by KINOMEscan analysis relative to control
Chain of Mitogen-activated protein kinase kinase kinase 4 (Homo sapiens) (Q9Y6R4 whole entry): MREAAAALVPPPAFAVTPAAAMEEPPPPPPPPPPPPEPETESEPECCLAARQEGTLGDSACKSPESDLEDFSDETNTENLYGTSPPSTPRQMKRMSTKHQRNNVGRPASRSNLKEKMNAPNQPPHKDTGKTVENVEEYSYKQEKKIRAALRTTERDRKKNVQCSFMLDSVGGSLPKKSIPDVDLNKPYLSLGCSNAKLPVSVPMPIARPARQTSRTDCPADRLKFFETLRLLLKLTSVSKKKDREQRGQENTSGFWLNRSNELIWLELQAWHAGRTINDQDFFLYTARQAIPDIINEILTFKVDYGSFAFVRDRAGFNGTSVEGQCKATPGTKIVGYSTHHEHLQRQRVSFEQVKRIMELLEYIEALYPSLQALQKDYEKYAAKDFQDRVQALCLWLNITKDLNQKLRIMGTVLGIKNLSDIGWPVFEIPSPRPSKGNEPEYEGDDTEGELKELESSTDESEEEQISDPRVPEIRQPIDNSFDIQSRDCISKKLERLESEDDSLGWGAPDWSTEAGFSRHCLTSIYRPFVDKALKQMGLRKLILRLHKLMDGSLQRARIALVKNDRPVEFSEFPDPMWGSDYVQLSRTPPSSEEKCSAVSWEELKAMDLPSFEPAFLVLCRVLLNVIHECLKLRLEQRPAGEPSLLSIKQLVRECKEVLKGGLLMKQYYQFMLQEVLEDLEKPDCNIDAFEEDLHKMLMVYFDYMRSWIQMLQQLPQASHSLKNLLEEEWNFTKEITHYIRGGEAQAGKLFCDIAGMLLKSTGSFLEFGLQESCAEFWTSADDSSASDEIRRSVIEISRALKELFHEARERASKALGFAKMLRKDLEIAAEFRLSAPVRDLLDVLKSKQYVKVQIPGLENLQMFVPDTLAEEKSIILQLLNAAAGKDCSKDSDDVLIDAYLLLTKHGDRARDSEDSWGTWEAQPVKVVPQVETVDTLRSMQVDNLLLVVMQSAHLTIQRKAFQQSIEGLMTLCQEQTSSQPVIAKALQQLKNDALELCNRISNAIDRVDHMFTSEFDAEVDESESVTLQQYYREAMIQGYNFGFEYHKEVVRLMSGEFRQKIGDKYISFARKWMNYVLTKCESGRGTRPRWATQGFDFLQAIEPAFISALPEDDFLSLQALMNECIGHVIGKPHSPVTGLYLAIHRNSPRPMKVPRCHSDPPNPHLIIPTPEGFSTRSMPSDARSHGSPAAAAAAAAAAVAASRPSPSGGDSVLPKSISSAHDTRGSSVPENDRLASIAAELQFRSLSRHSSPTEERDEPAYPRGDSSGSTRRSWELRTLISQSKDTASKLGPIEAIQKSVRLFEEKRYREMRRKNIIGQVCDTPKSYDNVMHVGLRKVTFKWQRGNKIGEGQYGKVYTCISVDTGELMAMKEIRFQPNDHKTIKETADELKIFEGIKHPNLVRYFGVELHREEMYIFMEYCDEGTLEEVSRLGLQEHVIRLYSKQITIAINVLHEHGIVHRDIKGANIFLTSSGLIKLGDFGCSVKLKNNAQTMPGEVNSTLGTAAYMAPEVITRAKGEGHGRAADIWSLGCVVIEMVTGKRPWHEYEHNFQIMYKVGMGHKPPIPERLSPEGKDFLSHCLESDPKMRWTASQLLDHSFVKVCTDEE

[3] = target: T1, Protein cereblon/Fibroblast growth factor receptor 2 (Homo sapiens, UniProt P21802+Q96SW2); test: PROTAC activity at CRBN/FGFR2 in human KATO III stomach cancer cell line assessed as FGFR2 degradation by measuring maximum efficacy at 0.5 to 10000 nM measured for 6 hrs by Western blotting analysis relative to control; assay type: cell-based; conditions: dose 0.5-10000 nM
Procedure, shortened: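 KATO III cells treated for 6 h at the stated concentrations, added from 10 mM DMSO stocks (final DMSO below 0.5%). Cells were washed with PBS and lysed in 2× loading buffer, then run on SDS-PAGE and blotted to PVDF. Anti-FGFR2 was applied overnight at 4 °C, with ECL detection. FGFR2 was expressed as FGFR2/β-actin, normalized to DMSO-treated cells, from three independent biological experiments.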

[4] = Toxicity in ICR mouse assessed as morphological changes in heart at 20 mg/kg, po measured for 30 days by hematoxyin-eosin staining based analysis; assay type: organism-based; conditions: in vivo, 720 h, time 30 day; procedure, shortened: as §1
[5] = Tmax in Sprague-Dawley rat at 3 mg/kg, iv measured at 0.083 to 24 hrs by LC-MS/MS analysis; assay type: ADME, organism-based; conditions: in vivo, time 0.083-24 hrs
Procedure, shortened: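 Male Sprague Dawley rats received a single dose of 3 mg/kg i.v. or 20 mg/kg p.o. Vehicle was 10% Solutol, 85% (10% HP-β-CD in saline) and 5% DMSO, adjusted to pH 9–10. Plasma was assayed by LC–MS/MS.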

[6] = target: T1, Protein cereblon/Fibroblast growth factor receptor 2; test: PROTAC activity at CRBN/FGFR2 in human KATO III stomach cancer cell line assessed as FGFR2 degradation by measuring FGFR2 expression level at 100 to 500 nM measured for 6 hrs by Western blotting analysis; assay type: cell-based; conditions: dose 100-500 nM
Procedure, shortened: (§2)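 KATO III cells treated 6 h across 0.5–10,000 nM (DMSO stock, final DMSO below 0.5%); FGFR2 immunoblotted, quantified as FGFR2/β-actin ratio normalized to DMSO-treated cells, three independent biological experiments; DC50 and Dmax derived from the curve.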

[7] = target: T1, Protein cereblon/Fibroblast growth factor receptor 2; test: PROTAC activity at CRBN/FGFR2 in human KATO III stomach cancer cell line assessed as FGFR2 degradation by measuring FGFR2 expression level upto 100 nM measured after 3 hrs by Western blotting analysis; assay type: cell-based
Procedure, shortened: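 Time course in KATO III cells: FGFR2/β-actin by Western blot at successive treatment times, normalized to DMSO control.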

[8] = Toxicity in ICR mouse assessed as change in spleen weight at 20 mg/kg, po measured for 30 days; assay type: organism-based; conditions: in vivo, 720 h, time 30 day; procedure, shortened: as §1
[9] = target: T1, Protein cereblon/Fibroblast growth factor receptor 2; test: PROTAC activity at CRBN/FGFR2 in human KATO III stomach cancer cell line assessed as FGFR2 degradation by measuring FGFR2 expression level measured for 6 hrs by Western blotting analysis; assay type: cell-based; procedure, shortened: as §2
[10] = Toxicity in ICR mouse assessed as change in liver weight at 20 mg/kg, po measured for 30 days; assay type: organism-based; conditions: in vivo, 720 h, time 30 day; procedure, shortened: as §1
SNU-16 = test: Antitumor activity against human SNU-16 cells xenografted in BALB/c nude mouse assessed as tumor growth inhibition at 20 mg/kg, po administered for 15 days and measured on day 2; assay type: functional; conditions: SNU-16, 48 h, time 2 day, read-out: TGI
Procedure, shortened: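 Female BALB/c nude mice, 5 weeks old (20–22 g), s.c. right-flank SNU-16 implants, randomized by body weight into groups (n = 5) once tumours reached 50–100 mm3. Dosing 20 mg/kg/day intragastric in 0.5% CMC-Na for 15 d; vehicle controls. Tumour width and length measured every 2 days; tumours harvested 4 h after last dose and lysates immunoblotted for pFGFR, FGFR2, pPLCγ, pErk.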

[11] = target: Fibroblast growth factor receptor 2 (Homo sapiens) (UniProt P21802); test: Induction of FGFR2 receptor internalization in human KATO III stomach cancer cell line at 100 nM measured for 6 hrs by immunofluorescence assay; assay type: cell-based; conditions: filed as activator
Chain of Fibroblast growth factor receptor 2 (Homo sapiens) (P21802 22-821 limits assumed): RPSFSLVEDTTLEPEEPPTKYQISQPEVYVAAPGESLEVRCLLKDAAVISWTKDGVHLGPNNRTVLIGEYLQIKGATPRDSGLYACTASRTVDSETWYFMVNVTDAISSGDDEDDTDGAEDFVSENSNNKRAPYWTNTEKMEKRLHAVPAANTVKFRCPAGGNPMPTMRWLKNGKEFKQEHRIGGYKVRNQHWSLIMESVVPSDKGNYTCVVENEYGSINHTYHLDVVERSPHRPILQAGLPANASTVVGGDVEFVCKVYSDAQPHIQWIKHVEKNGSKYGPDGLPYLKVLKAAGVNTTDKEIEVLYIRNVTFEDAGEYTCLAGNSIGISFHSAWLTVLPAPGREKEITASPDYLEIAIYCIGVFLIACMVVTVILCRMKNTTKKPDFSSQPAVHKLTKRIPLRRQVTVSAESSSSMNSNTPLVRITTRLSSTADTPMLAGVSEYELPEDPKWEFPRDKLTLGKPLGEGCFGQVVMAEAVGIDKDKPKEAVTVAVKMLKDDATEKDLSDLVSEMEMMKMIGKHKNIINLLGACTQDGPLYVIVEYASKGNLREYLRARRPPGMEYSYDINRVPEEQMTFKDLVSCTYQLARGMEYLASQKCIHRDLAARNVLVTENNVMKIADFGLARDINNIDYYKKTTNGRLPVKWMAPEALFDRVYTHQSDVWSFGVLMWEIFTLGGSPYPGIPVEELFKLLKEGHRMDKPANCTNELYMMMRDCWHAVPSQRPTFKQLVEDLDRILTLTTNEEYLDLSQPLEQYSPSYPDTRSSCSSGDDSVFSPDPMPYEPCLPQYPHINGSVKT
Procedure, shortened: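 KATO III cells treated with 100 nM for 3 or 6 h, fixed in 2% formaldehyde 2 min, blocked 5% BSA 1 h, anti-FGFR2 overnight, Alexa Fluor 488 secondary 1 h, DAPI 10 min; imaged by fluorescence microscopy.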

[12] = Toxicity in ICR mouse assessed as morphological changes in kidney at 20 mg/kg, po measured for 30 days by hematoxyin-eosin staining based analysis; assay type: organism-based; conditions: in vivo, 720 h, time 30 day; procedure, shortened: as §1
[13] = Cmax in mouse at 20 mg/kg, po measured at 0.25 to 24 hrs by LC-MS/MS analysis; conditions: in vivo
[14] = target: T1, Protein cereblon/Fibroblast growth factor receptor 2; test: PROTAC activity at CRBN/FGFR2 in human KATO III stomach cancer cell line assessed as FGFR2 degradation measured for 6 hrs in presence of MG132 by immunoblot analysis; assay type: cell-based
Procedure, shortened: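 KATO III cells were pretreated with 1 μM proteasome inhibitor (MG132 or bortezomib), then exposed to degrader at 100 nM for 6 h. FGFR2 was read by immunoblot against β-actin loading, with ECL detection.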

[15] = Hepatotoxicity in ICR mouse assessed as effect on AST level at 20 mg/kg, po measured for 30 days; assay type: toxicity, organism-based; conditions: in vivo, 720 h, time 30 day
Procedure, shortened: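 ICR mice given 20 mg/kg/day orally for 30 days (n = 6), vehicle controls; mortality and clinical signs checked daily, then AST/ALT and creatinine, organ weights, haematology and H&E of heart, liver, spleen, lung, kidney.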

[16] = Tmax in mouse at 20 mg/kg, po measured at 0.25 to 24 hrs by LC-MS/MS analysis; conditions: in vivo
[17] = Toxicity in ICR mouse assessed as change in lung weight at 20 mg/kg, po measured for 30 days; assay type: organism-based; conditions: in vivo, 720 h, time 30 day; procedure, shortened: as §1
[18] = Cmax in mouse at 3 mg/kg, iv measured at 0.083 to 24 hrs by LC-MS/MS analysis; conditions: in vivo
[19] = target: T1, Protein cereblon/Fibroblast growth factor receptor 2; test: PROTAC activity at CRBN/FGFR2 in human KATO III stomach cancer cell line assessed as FGFR2 degradation by measuring FGFR2 expression level at 0.5 to 100 nM measured for 6 hrs by Western blotting analysis; assay type: cell-based; conditions: dose 0.5-100 nM; procedure, shortened: as §2
[20] = Toxicity in ICR mouse assessed as morphological changes in liver at 20 mg/kg, po measured for 30 days by hematoxyin-eosin staining based analysis; assay type: organism-based; conditions: in vivo, 720 h, time 30 day; procedure, shortened: as §1

COc1cc(OC)c(Cl)c(NC(=O)N(C)c2cc(Nc3ccc(N4CCN(C(=O)C5CCN(c6ccc7c(c6)C(=O)N(C6CCC(=O)NC6=O)C7=O)CC5)CC4)cc3)ncn2)c1Cl (stereo unspecified)
Activity [1]: Non-Toxic
inhibition [2]: 45%
Emax [3]: 80%
Activity [4]: Non-Toxic
Tmax [5]: 4.98 min
Activity [6]: 70%
Activity [7]: Active
Activity [8]: Non-Toxic
DC50 [9]: 11.8 nM
Activity [10]: Non-Toxic
inhibition in vivo at 20 mg/kg (SNU-16): 63.1%
Activity [11]: Active
Activity [12]: Non-Toxic
Cmax [13]: 82.1 ng/mL
Activity [14]: inactive
Activity [15]: Non-Toxic
Tmax [16]: 2.67 h
Activity [17]: Non-Toxic
Cmax [18]: 655 ng/mL
Activity [19]: inactive
Activity [20]: Non-Toxic
